This data set in a line: Toxicity liver stage against HepG2, at 10uM. It counts as cell-based. More on the design: test concentration 10 uM, cell line HepG2-A16-CD81EGFP. The settings on record: human, HepG2-A16-CD81EGFP cells; read-out: INHIBITION
In a few lines:
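Uninfected HepG2-A16-CD81EGFP cells, 3 × 10^3 per well, 1536-well, plated on prespotted compound at 10 μM final, parasite-free screening media added to match infected plates; puromycin 10 μM positive, DMSO 0.5% negative; run in parallel with 48 h PbLuc assay at 37 °C, 5% CO2; viability by CellTiter-Glo luminescence, normalized to controls.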

Among the data in ChEMBL document CHEMBL4513216, “Probing the Open Global Health Chemical Diversity Library for Multistage-Active Starting Points for Next-Generation Antimalarials” (ACS Infect Dis, 2020) are cytotoxicity values, retold here.

Regarding `CCCC1(C(=O)O)CCCN(C(=O)c2cc(Cl)ccc2F)C1` (stereo not drawn), the cytotoxicity at 10 µM was 0.515%.

With `CNC(=O)Cn1ccc2ccc(NC(=O)NC(C)C(C)C)cc21` (stereo not drawn), the cytotoxicity at 10 µM is 3.36%.

On to `Cc1ccc(NC2CCN(C(=O)C(C)n3cncn3)CC2)nn1` (stereo not drawn), for which the cytotoxicity at 10 µM was -14.2%.

On to `O=C(CN1CCCc2c(F)cc(Br)cc21)N1CCN(C(=O)C2CC2)CC1`, for which the cytotoxicity at 10 µM is -5.06%.

On to `Cc1ccc(-c2snnc2C(=O)NCCCO)cc1`, for which the cytotoxicity at 10 µM was determined as 6.67%.

Take `CCCn1nnnc1CSc1nccn1CC`: the cytotoxicity at 10 µM is -5.15%.

In the case of `CCc1cc(NCCCNS(C)(=O)=O)nc(-c2ccncc2)n1`, the cytotoxicity at 10 µM was found to be 3.62%.

With `CCN1CCC2(CN(C(C)=O)CC23CCN(CC2CC2)CC3)C1=O` (stereo not drawn), the cytotoxicity at 10 µM was found to be 3.94%.

On to `Cc1cccc(C(=O)N2CCc3ncnc(C4CCOC4)c3CC2)n1` (stereo not drawn), for which the cytotoxicity at 10 µM was -69.8%.

Turning to `COc1ccc(C(=O)Nc2ccccc2-c2ccc(=O)n(C)n2)nn1`, the cytotoxicity at 10 µM is 2.18%.

Regarding `CC1CCCN1C1CCN(C(=O)c2cccc(F)c2)CC1` (stereo not drawn), the cytotoxicity at 10 µM worked out at 5.93%.

Take `CC(C)NC(=O)N1CCc2ncnc(-c3ccncc3)c2CC1`: the cytotoxicity at 10 µM is -0.736%.

Take `O=C(c1ccncc1)N1CCCC1C1CCN(Cc2ccccc2)CC1` (stereo not drawn): the cytotoxicity at 10 µM is 7.43%.

With `Cc1ncsc1CCN(C)C(=O)CN1CCCCC1=O`, the cytotoxicity at 10 µM is -14.8%.

Regarding `Cc1nc(NCc2cccnc2)c2c(n1)c(C)nn2C`, the cytotoxicity at 10 µM was -3.42%.

Consider `Cn1cncc1CNC1CC2(CCN(S(C)(=O)=O)CC2)c2ccccc21` (stereo not drawn), for which the cytotoxicity at 10 µM was 1.55%.

As to `CN(CCc1ccncc1)C(=O)c1sccc1OC(F)F`, the cytotoxicity at 10 µM is -9.32%.

On to `Cc1nc(O)cc(C2CCN(Cc3cccc(F)c3F)C2)n1` (stereo not drawn), for which the cytotoxicity at 10 µM is -1.19%.

On to `CCCc1nnc(NCCc2noc(C3CCCC3)n2)o1`, for which the cytotoxicity at 10 µM is 20.2%.

In the case of `Cn1cc(C(=O)N2CCCC(Cc3nccs3)C2)cn1` (stereo not drawn), the cytotoxicity at 10 µM is 3.83%.

As to `CN(c1cccnc1N1CCCC1)S(=O)(=O)c1cnn(C)c1`, the cytotoxicity at 10 µM is -4.28%.

With `c1cnn([C@@H]2CN(Cc3nccs3)[C@@H]3CCCO[C@@H]32)c1`, the cytotoxicity at 10 µM worked out at 9.07%.

On to `CN(C)c1cnn(CC(=O)N2Cc3ccccc3C2)c(=O)c1`, for which the cytotoxicity at 10 µM came out at 4.52%.

Consider `COc1ccc(S(=O)(=O)NCC(O)c2sccc2C)cc1Cl` (stereo not drawn), for which the cytotoxicity at 10 µM is 1.17%.

In the case of `CC(C)CNC(=O)[C@H]1C[C@H]2CN(Cc3cccnc3)C[C@@H]1O2`, the cytotoxicity at 10 µM is -1.16%.

Take `COc1ccc2c(c1)OCC(CNC(=O)NC(C)(C)C)C2` (stereo not drawn): the cytotoxicity at 10 µM is -8.54%.

Consider `Cc1csc(N2CCCN(C(=O)c3cccs3)CC2)n1`, for which the cytotoxicity at 10 µM was -8.08%.

`COc1ncccc1NC(=O)C1CC(=O)N(Cc2ccccn2)C1` (stereo not drawn): the cytotoxicity at 10 µM was -1.2%.

In the case of `O=C(c1[nH]c2ccc(Cl)cc2c1Cl)N1CCC2(CC1)OCCO2`, the cytotoxicity at 10 µM came out at 23.5%.

In the case of `Cc1cccc(CN2CC3(CCN(S(=O)(=O)C4CC4)CC3)OCC2=O)n1`, the cytotoxicity at 10 µM is -3.27%.

Regarding `CC(C)COCCCNC(=O)c1cccnc1N1CCOCC1`, the cytotoxicity at 10 µM was -5.12%.

Turning to `CS(=O)(=O)NC[C@H]1OC[C@H]2CN(Cc3ccsc3)CC[C@H]21`, the cytotoxicity at 10 µM came out at 5.29%.

Regarding `O=C(NCc1nncn1-c1ccccc1)C1CC(=O)N(CC2CC2)C1` (stereo not drawn), the cytotoxicity at 10 µM was -2.97%.

For the compound `Cc1ccc(-c2nc(CN3CCn4c(nnc4C4CC4)C3)no2)cc1`, the cytotoxicity at 10 µM was -1.99%.

For `Cc1ccc(C(=O)NCc2ccc(N3CCCC(C(N)=O)C3)cc2)o1` (stereo not drawn), the cytotoxicity at 10 µM was found to be 0.742%.

Consider `N#Cc1cccc(NC2CC(=O)N(CCc3ccc(F)cc3)C2)n1` (stereo not drawn), for which the cytotoxicity at 10 µM is -118%.

Regarding `O=C(CCn1cncn1)NCCOc1cccc(Cl)c1`, the cytotoxicity at 10 µM was 1.58%.

For `Cc1noc(C)c1CNC(C(=O)N1CCOCC1)C(C)C` (stereo not drawn), the cytotoxicity at 10 µM was 4.55%.

For the compound `Clc1ccc(CNc2ccc(Cl)cn2)cc1`, the cytotoxicity at 10 µM is 6.96%.

`CCOc1ncccc1CNC(=O)c1cc(C)on1`: the cytotoxicity at 10 µM was -19%.

As to `CCn1nc(C)c(CNC(=O)C2COc3ccccc3C2)c1C` (stereo not drawn), the cytotoxicity at 10 µM was found to be 9.39%.

In the case of `Cc1cn2nc(N3CCCN(Cc4noc(C)n4)CC3)sc2n1`, the cytotoxicity at 10 µM came to 0.529%.

Regarding `Cn1ccnc1CN1CCC2(COCCN(Cc3ccsc3)C2)C1` (stereo not drawn), the cytotoxicity at 10 µM is -9.81%.

For the compound `COc1ccccc1CNC(=O)C(C)N1CC(n2nc(C)cc2C)C1` (stereo not drawn), the cytotoxicity at 10 µM was found to be 7.54%.

In the case of `Cc1ccc(NC(=O)N2CCOC(C)C2)cc1Cl` (stereo not drawn), the cytotoxicity at 10 µM is -6.78%.

As for `CN(Cc1ccncc1)C1COC2(CCN(Cc3ccccn3)CC2)C1` (stereo not drawn), the cytotoxicity at 10 µM was -103%.

For the compound `CC(C)[C@@H](C)NC(=O)N1CCn2nc(C(=O)NCCN(C)C)cc2C1`, the cytotoxicity at 10 µM worked out at 2.62%.

For `Cn1ccnc1CN1CCOCC(Cc2ccccn2)C1` (stereo not drawn), the cytotoxicity at 10 µM turned out to be 7.17%.

For `Cc1nn(C)c2c(NCc3ccccc3F)nc(C3CC3)nc12`, the cytotoxicity at 10 µM was 15.5%.

As for `CC(C)N(Cc1nc2c(cnn2C)c(=O)[nH]1)c1ccccc1`, the cytotoxicity at 10 µM was -12.6%.

On to `CCOc1ccc2[nH]c(=O)c(CN3CCCC(CO)(CO)C3)cc2c1`, for which the cytotoxicity at 10 µM amounted to 22.3%.

In the case of `O=C(O)C(c1cccc2c1OCC2)N1CCC(N2CCCC2)CC1` (stereo not drawn), the cytotoxicity at 10 µM turned out to be 8.12%.

For the compound `Cc1ccnc(NCc2cccc(OCCN3CCOCC3)c2)n1`, the cytotoxicity at 10 µM stood at 2.5%.

Take `CCn1ccnc1CN1CCN(c2ccc3nnc(C)n3n2)CC1`: the cytotoxicity at 10 µM is 3.35%.

In the case of `CCc1ccccc1NC(=O)NCc1nnc(SC)n1C`, the cytotoxicity at 10 µM turned out to be 3.73%.

As for `Cc1cccc(=O)n1CCCNc1ncnc2c1CCNCC2`, the cytotoxicity at 10 µM is -9.53%.

`CCc1cn[nH]c1C1CCCN(C(=O)c2ncoc2C(C)C)C1` (stereo not drawn): the cytotoxicity at 10 µM was 1.86%.

Take `Cc1cc(C)cc(NS(=O)(=O)c2cc3c(c(C(=O)O)c2)OCCO3)c1`: the cytotoxicity at 10 µM came to 0.289%.

For `O=C1CC2(CCCCN2C(=O)Cc2ccccc2)CN1c1cccnc1` (stereo not drawn), the cytotoxicity at 10 µM is -2.71%.

As to `CNC(=O)[C@@H]1C[C@@H](NC(=O)CSc2ccccc2)CN1C1CCOCC1`, the cytotoxicity at 10 µM is 2.14%.

`Cc1csc(N2CCN(Cc3nnsc3Cl)CC2C)n1` (stereo not drawn): the cytotoxicity at 10 µM is -59.9%.

For the compound `O=C(NCCSc1ccccc1F)NCc1cccnc1`, the cytotoxicity at 10 µM was -5.31%.

Regarding `Cc1csc(N2CCN(CC(=O)Nc3cccnc3)CC2C)n1` (stereo not drawn), the cytotoxicity at 10 µM is 14.1%.

As to `Cc1ccc(CN2Cc3ccnn3CC(COCc3cccnc3)C2)o1` (stereo not drawn), the cytotoxicity at 10 µM is -143%.

Turning to `CNc1cc2c(nn1)CCN(C(=O)c1ccc(-n3cccn3)nc1)C2`, the cytotoxicity at 10 µM is -4.78%.

`NC(=O)C1CCN(C(=O)NCc2csc(Br)c2)CC1`: the cytotoxicity at 10 µM was -18%.

`CCOc1ccc(CCCC(=O)N2CCC(c3nnn[nH]3)CC2)cc1C`: the cytotoxicity at 10 µM is -3.57%.

For the compound `CN(Cc1csc(-c2cccs2)n1)C(=O)CN1CCOC1=O`, the cytotoxicity at 10 µM is -0.811%.

`COCc1cc(NCc2cccnc2Oc2ccc(C)nc2)ncn1`: the cytotoxicity at 10 µM amounted to 8.12%.

As for `CCN1CC2(CC1=O)CN(Cc1ccoc1)CCN(C(=O)C(C)C)C2` (stereo not drawn), the cytotoxicity at 10 µM turned out to be 9.14%.

For `CCCc1cncnc1N1CCC2(CCC(=O)N(CCOC)C2)CC1`, the cytotoxicity at 10 µM came to 1.86%.

For `Cc1cc(O)cc2c(=O)oc(CC(C)O)cc12` (stereo not drawn), the cytotoxicity at 10 µM is 0.346%.

For the compound `CN1CCc2[nH]nc(C(=O)N3CCCC4(CN(C)C(=O)O4)C3)c2C1` (stereo not drawn), the cytotoxicity at 10 µM was -53.6%.
